Reference: ChEMBL document CHEMBL1138132, “Cyclic urea derivatives as potent NK1 selective antagonists. Part II: Effects of fluoro and benzylic methyl substitutions” (Bioorg Med Chem Lett, 2006)
Converted amounts (≈) assume the structure as drawn.

Assays:
Meriones unguiculatus [1] = experiment: Inhibition of Mongolian gerbil foot-tapping at 6 hr time point at 1 mg/kg, po; type: functional
Summary of the method: (§1)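 Female Mongolian gerbils dosed orally at 1 mg/kg in 0.4% methylcellulose in distilled water at set pretreatment times (2, 4 or 6 h) before icv injection of NK1 agonist GR73632 (3 pmol in 5 µl) under anesthesia. After recovery, animals were placed in clear boxes and duration of hind-foot tapping was timed over 5 min; expressed as % inhibition.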

Meriones unguiculatus [2] = experiment: Inhibition of Mongolian gerbil foot-tapping at 4 hr time point at 1 mg/kg, po; type: functional; summary of the method: as §1
[3] = Ratio of drug level in brain against plasma in rat; type: ADME, organism-based
Meriones unguiculatus [4] = experiment: Inhibition of Mongolian gerbil foot-tapping at 2 h time point at 1 mg/kg, po; type: functional; summary of the method: as §1
[5] = Ratio of drug level in brain against plasma in Mongolian gerbil; type: ADME, organism-based, Meriones unguiculatus
[6] = Oral bioavailability in rat; type: ADME, organism-based; conditions: in vivo
Substance-P receptor [7] = target: T1, Substance-P receptor (Homo sapiens, UniProt P25103); experiment: Displacement of [3H]-Sar-Met Substance P from recombinant human NK1 receptor in CHO cells; type: cell-based
T1 sequence (P25103 whole entry): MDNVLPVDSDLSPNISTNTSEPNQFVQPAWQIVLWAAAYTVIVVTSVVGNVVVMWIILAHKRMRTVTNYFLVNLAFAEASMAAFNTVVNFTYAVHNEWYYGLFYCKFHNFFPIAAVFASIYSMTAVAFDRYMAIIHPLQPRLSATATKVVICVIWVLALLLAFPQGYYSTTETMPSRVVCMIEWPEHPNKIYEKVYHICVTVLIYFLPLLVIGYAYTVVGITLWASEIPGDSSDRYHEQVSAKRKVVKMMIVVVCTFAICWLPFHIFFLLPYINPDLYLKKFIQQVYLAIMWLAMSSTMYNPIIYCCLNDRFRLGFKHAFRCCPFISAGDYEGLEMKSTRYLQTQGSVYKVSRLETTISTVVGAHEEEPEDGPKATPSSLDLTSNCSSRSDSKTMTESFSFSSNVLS
Summary of the method: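 Membranes from CHO cells expressing recombinant human NK1 receptor; [3H]-Sar-Met Substance P radioligand at concentrations near its experimentally derived Kd. Ki calculated by Cheng–Prusoff equation; values are the average of two or three independent determinations.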

Substance-P receptor [8] = target: T1, Substance-P receptor; conditions: CHO, 3 uM
[9] = Solubility in pH 7.4 buffer; type: physicochemical

Row | SMILES | inhibition in vivo at 1 mg/kg (Meriones unguiculatus [1]) [%] | inhibition in vivo at 1 mg/kg (Meriones unguiculatus [2]) [%] | inhibition in vivo at 1 mg/kg (Meriones unguiculatus [4]) [%] | Ki (Substance-P receptor [7]) [nM] | also measured
1 | C[C@@H](OC[C@@]1(c2ccccc2)CNC(=O)N1)c1cc(C(F)(F)F)cc(C(F)(F)F)c1 | 48 | 57 | 35 | 0.6 | Kp [3]: 4.4; Kp [5]: 10; bioavailability [6]: 100%
2 | C[C@@H](OC[C@@]1(c2ccc(F)cc2)CNC(=O)N1)c1cc(C(F)(F)F)cc(C(F)(F)F)c1 | 41 | 44 | 40 | 1.5 | 
3 | C[C@H](OC[C@@]1(c2ccccc2)CNC(=O)N1)c1cc(C(F)(F)F)cc(C(F)(F)F)c1 |  |  |  | 93 | 
4 | O=C1NC[C@@](COCc2cc(C(F)(F)F)cc(C(F)(F)F)c2)(c2ccccc2)N1 |  | 12 | 54 | 6 | Kp [3]: 4; Kp [5]: 18
5 | O=C1NC(COCc2cc(C(F)(F)F)cc(C(F)(F)F)c2)(c2ccc(F)cc2)CN1CCN1CCCC1 (stereo not drawn) | 0 | 0 | 2 |  | 
6 | O=C1NC[C@@](COCc2cc(C(F)(F)F)cc(C(F)(F)F)c2)(c2ccc(F)cc2)N1 | 51 | 55 | 22 | 2.7 | Kp [5]: 16; bioavailability [6]: 93%
7 | O=C1NC(COCc2cc(C(F)(F)F)cc(C(F)(F)F)c2)(c2ccc(F)cc2)CN1C1CCOCC1 (stereo not drawn) |  | 0 | 22 | 6.3 | 
8 | C[C@H](OC[C@]1(c2ccccc2)CNC(=O)N1)c1cc(C(F)(F)F)cc(C(F)(F)F)c1 |  |  |  |  | inhibition (Substance-P receptor [8]): 22%
9 | C[C@@H](OC[C@@]1(c2ccc(F)cc2)CN(C)C(=O)N1)c1cc(C(F)(F)F)cc(C(F)(F)F)c1 | 63 | 57 | 65 | 3.6 | solubility [9]: 3 µM (≈ 1.39 µg/mL)
10 | CN1CCC(N2CC(COCc3cc(C(F)(F)F)cc(C(F)(F)F)c3)(c3ccc(F)cc3)NC2=O)CC1 (stereo not drawn) |  | 0 | 3 | 0.4 | 
11 | CC(C)N1C[C@@](CO[C@H](C)c2cc(C(F)(F)F)cc(C(F)(F)F)c2)(c2ccccc2)NC1=O |  |  |  | 3.1 | 
12 | CCN1C[C@@](CO[C@H](C)c2cc(C(F)(F)F)cc(C(F)(F)F)c2)(c2ccccc2)NC1=O |  | 46 | 45 | 1.7 | 
13 | CCN1C[C@@](CO[C@H](C)c2cc(C(F)(F)F)cc(C(F)(F)F)c2)(c2ccc(F)cc2)NC1=O |  | 0 | 9 | 0.8 | 
14 | O=C1NCC(COCc2cc(C(F)(F)F)cc(C(F)(F)F)c2)(c2ccc(F)cc2)N1 (stereo not drawn) |  |  |  | 4.5 | 
15 | O=C1NC(COCc2cc(C(F)(F)F)cc(C(F)(F)F)c2)(c2ccc(F)cc2)CN1C1CCNCC1 (stereo not drawn) |  | 0 | 0 | 0.9 | 
16 | C[C@@H](OC[C@]1(c2ccccc2)CNC(=O)N1)c1cc(C(F)(F)F)cc(C(F)(F)F)c1 |  |  |  | 41 | 
17 | C[C@@H](OC[C@@]1(c2ccccc2)CN(C)C(=O)N1)c1cc(C(F)(F)F)cc(C(F)(F)F)c1 | 31 | 62 | 86 | 0.5 | 
18 | O=C1NC[C@](COCc2cc(C(F)(F)F)cc(C(F)(F)F)c2)(c2ccc(F)cc2)N1 |  |  |  | 89 | 
19 | C[C@@H](OC[C@@]1(c2ccc(F)cc2)CN(CC(N)=O)C(=O)N1)c1cc(C(F)(F)F)cc(C(F)(F)F)c1 |  | 20 | 14 | 0.4 | 
